The source of these data is ChEMBL document CHEMBL5252639, “Exploration of cytotoxic potential and tubulin polymerization inhibition activity of cis-stilbene-1,2,3-triazole congeners” (RSC Med Chem, 2023).

Assay [1] has as its system HCT-116. In words: Induction of apoptosis in human HCT-116 cells assessed as late apoptotic cells at 6.50 uM measured after 24 hrs by Annexin V-FITC/propidium iodide staining based flow cytometry (reference value: 0.00%). As to conditions: dose 6.5 µM. The class given is functional.
Assay [2] concerns HCT-116. Description: Induction of apoptosis in human HCT-116 cells assessed as necrotic cells at 3.25 uM measured after 24 hrs by Annexin V-FITC/propidium iodide staining based flow cytometry (reference value: 0.00%). The class given is functional.
The subject of assay [3] is HCT-116. Description: Induction of apoptosis in human HCT-116 cells assessed as necrotic cells at 6.50 uM measured after 24 hrs by Annexin V-FITC/propidium iodide staining based flow cytometry (reference value: 0.00%). The format is functional. The note with it: dose 6.5 µM. (In general: In flow cytometry, cells or beads pass a laser one at a time.)
The test system of assay [4] is HCT-116. In words: Induction of apoptosis in human HCT-116 cells assessed as formation of membrane blebs at 1.62 uM measured for 24 hrs by AO/EB staining based microscopic analysis. The format is functional, cell-based.
Assay [5] relates to HCT-116. In words: Induction of apoptosis in human HCT-116 cells assessed as cell rounding at 1.62 uM measured for 24 hrs by AO/EB staining based microscopic analysis. The format is functional.
The test system of the next assay is A549. In words: Cytotoxicity against human A549 cells assessed as inhibition of cell growth measured for 24 hrs by MTT assay. The class given is functional, cell-based. As to conditions: A549, 24 h. The procedure, abridged: (§1)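 Cells were kept at 37 °C with 5% CO2 in suitable medium with 10% FBS and 1% antibiotic-antimycotic, and passaged at 80-90% confluency using 0.25% trypsin/1 mM EDTA. They were seeded at 1×10^3–4×10^3 cells/well and attached overnight. Compounds came from 10 mM DMSO stocks diluted in medium and were applied for 24 h. MTT (0.5 mg/mL) was added for 4 h at 37 °C, formazan was dissolved in DMSO, and absorbance was read at 570 nm.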

In assay [6] the test system is HCT-116. In words: Induction of morphological change in human HCT-116 cells assessed as cell rounding incubated for 24 hrs by phase contrast microscopic analysis. The class given is functional, cell-based. The note with it: dose 1.62-6.5 µM. In a few lines:
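HCT-116 plated at 1 × 10^6 cells/mL in RPMI + 10% FBS and allowed to adhere 24 h at 37 °C, 5% CO2. […] After 24 h, morphology imaged by phase-contrast microscopy at 20X.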

The subject of the next assay is BT-474. In words: Cytotoxicity against human BT-474 cells assessed as inhibition of cell growth measured for 24 hrs by MTT assay. The class given is functional, cell-based. As to conditions: BT-474, 24 h. In a few lines:
as §1
(Formazan colour is commonly taken as a measure of viable cells.)

Assay [7] deals with HCT-116. Description: Induction of cell cycle arrest in human HCT-116 cells assessed as accumulation of cells at G2/M phase at 1.62 uM measured after 24 hrs by PI staining based flow cytometry analysis relative to control (reference value: 15.61%).
In assay [8] the test system is HCT-116. Description: Induction of cell cycle arrest in human HCT-116 cells assessed as accumulation of cells at S phase at 1.62 uM measured after 24 hrs by PI staining based flow cytometry analysis relative to control (reference value: 5.55%).
Assay [9] deals with HCT-116. Description: Induction of apoptosis in human HCT-116 cells assessed as viable cells at 1.62 uM measured after 24 hrs by Annexin V-FITC/propidium iodide staining based flow cytometry (reference value: 99.71%). The class given is functional. The note with it: read-out: Activity.
Assay [10] relates to HCT-116. Description: Induction of cell cycle arrest in human HCT-116 cells assessed as accumulation of cells at S phase at 6.50 uM measured after 48 hrs by PI staining based flow cytometry analysis relative to control (reference value: 5.55%). The format is functional. The note with it: dose 6.5 µM.

Active and inactive are the calls of the source. The rule behind the calls is not given here.

One may read the IC50 as the concentration that gives 50% inhibition. As for `COc1ccc(/C=C(/C(=O)OCc2cn(Cc3cc(F)ccc3F)nn2)c2ccc(OC)c(OC)c2)cc1OC`, the Activity in the assay with HCT-116 [1] was 49.32%; in the assay with HCT-116 [2], 16.66%; with HCT-116 [3] it was 12.94%; with HCT-116 [6], “Dose-Dependent Effect”; in the assay on HCT-116 [7], 22.06%; in the assay with HCT-116 [8], 7.32%. The Activity with HCT-116 [10] is reported as 12.73%. Also, the outcome in the assay on HCT-116 [4] and in the assay on HCT-116 [5] was Active. In addition, the results for the IC50 with A549 and in the assay with BT-474 were 11.3 µM and 12.9 µM, respectively. For the same molecule, in the assay with HCT-116 [9], the viability at 1.62 µM is 81.7%.
